Source: ChEMBL document CHEMBL1145516, “Structure-activity relationships for interaction with multidrug resistance protein 2 (ABCC2/MRP2): the role of torsion angle for a series of biphenyl-substituted heterocycles” (Drug Metab Dispos, 2007)

Assays:
[1] = system: MRP2; assay: Permeability across dog MDCK cells expressing MRP2; type: ADME, cell-based, Canis lupus familiaris; conditions: read-out: permeability
[2] = system: Caco-2; assay: Ratio of permeability from basolateral to apical side over apical to basolateral side of human Caco-2 cell membrane at 10 uM; type: ADME, cell-based; conditions: caco-2, 10 µM
Summary of the method: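 Caco-2 monolayers seeded at 1x10^5 cells/cm2, grown 21-25 days, TEER >600 Ohm/cm2. Compound at 10 µM in HBSS pH 7.4 added to apical or basal donor side; 2 h at 37°C with shaking. Both sides sampled, quantified by LC/MS/MS.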

[3] = system: Caco-2; assay: Ratio of permeability from basolateral to apical side over apical to basolateral side of human Caco-2 cell membrane at 10 uM in presence of MRP2 inhibitor MK571; conditions: caco-2, 10 µM

SMILES | Papp [1] | Ratio [2] | Ratio [3]
NC(=O)Nc1cn(-c2ccc(-c3ccc(O)cc3)c(F)c2)nc1C(N)=O | 3 ×10⁻⁶ cm/s | 1.35 | 
Cc1cc(O)ccc1-c1ccc(-n2cc(NC(N)=O)c(C(N)=O)n2)cc1C | 3 ×10⁻⁶ cm/s | 26.02 | 2.53
